# Source: ChEMBL document CHEMBL3877264, “Quinolidene-rhodanine conjugates: Facile synthesis and biological evaluation” (Eur J Med Chem, 2017)
# Columns and labels:
# [1] = Antifungal activity against Fusarium oxysporum NCIM 1332 by standard agar method; format: functional
# Summary of the method: (§1)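 MICs determined by standard agar method; DMSO as solvent control.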
# Staphylococcus aureus [2] = test: Growth inhibition of Staphylococcus aureus NCIM 2010 at 30 ug/ml measured after 12 hrs relative to control; format: functional; conditions: NCIM 2010, 12 h, read-out: GI
# Summary of the method: (§2)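 Bacteria grown in LB at 37 °C and 180 rpm to OD 1. Compounds added to wells, then 0.1% inoculum of 1 OD culture (620 nm). Growth read as OD at 620 nm after 8 h for gram-negative and after 12 h for gram-positive strains.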
# Staphylococcus aureus [3] = test: Growth inhibition of Staphylococcus aureus NCIM 2010 at 10 ug/ml measured after 12 hrs relative to control; format: functional; conditions: NCIM 2010, 12 h, read-out: GI; summary of the method: as §2
# Staphylococcus aureus [4] = test: Growth inhibition of Staphylococcus aureus NCIM 2010 at 3 ug/ml measured after 12 hrs relative to control; format: functional; conditions: NCIM 2010, 12 h, read-out: GI; summary of the method: as §2
# Bacillus subtilis = test: Growth inhibition of Bacillus subtilis NCIM 2079 at 10 ug/ml measured after 12 hrs relative to control; format: functional; conditions: NCIM 2079, 12 h, read-out: GI; summary of the method: as §2
# Escherichia coli = test: Antibacterial activity against Escherichia coli NCIM 2688 measured after 8 hrs; format: functional; conditions: NCIM 2688, 8 h; summary of the method: as §2
# [5] = test system: Mycobacterium tuberculosis; test: Growth inhibition of Mycobacterium tuberculosis H37Ra ATCC 25177 at active stage at 50 ug/ml measured after 8 days by XTT dye based two fold dilution method relative to control; format: functional; conditions: H37Ra ATCC 25177, 192 h, read-out: GI
# Summary of the method: (§3)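 MTB H37Ra was grown in Dubos medium, then exposed in Mycobacterium pheli minimal medium (pH 6.6) to compounds dissolved in DMSO. The assay ended on day 8 (active) or day 12 (dormant). Viable cells were measured by XTT reduction menadione assay at 470 nm, blank-corrected, relative to vehicle control. Triplicates were expressed as mean ± SD. MIC came from dose-response curves.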
# [6] = test system: Mycobacterium tuberculosis; test: Growth inhibition of Mycobacterium tuberculosis H37Ra ATCC 25177 at active stage at 25 ug/ml measured after 8 days by XTT dye based two fold dilution method relative to control; format: functional; conditions: H37Ra ATCC 25177, 192 h, read-out: GI; summary of the method: as §3
# [7] = test system: Mycobacterium tuberculosis; test: Growth inhibition of Mycobacterium tuberculosis H37Ra ATCC 25177 at active stage at 12.5 ug/ml measured after 8 days by XTT dye based two fold dilution method relative to control; format: functional; conditions: H37Ra ATCC 25177, 192 h, read-out: GI
# [8] = test system: Mycobacterium tuberculosis; test: Growth inhibition of Mycobacterium tuberculosis H37Ra ATCC 25177 at active stage at 6.25 ug/ml measured after 8 days by XTT dye based two fold dilution method relative to control; format: functional; conditions: H37Ra ATCC 25177, 192 h, read-out: GI; summary of the method: as §3
# [9] = test system: Mycobacterium tuberculosis; test: Growth inhibition of Mycobacterium tuberculosis H37Ra ATCC 25177 at active stage at 1.56 ug/ml measured after 8 days by XTT dye based two fold dilution method relative to control; format: functional; conditions: H37Ra ATCC 25177, 192 h, read-out: GI; summary of the method: as §3
# [10] = test system: Mycobacterium tuberculosis; test: Growth inhibition of Mycobacterium tuberculosis H37Ra ATCC 25177 at active stage at 0.78 ug/ml measured after 8 days by XTT dye based two fold dilution method relative to control; format: functional; conditions: H37Ra ATCC 25177, 192 h, read-out: GI; summary of the method: as §3
# [11] = test system: Mycobacterium tuberculosis; test: Growth inhibition of Mycobacterium tuberculosis H37Ra ATCC 25177 at dormant stage at 12.5 ug/ml measured after 12 days by XTT dye based two fold dilution method relative to control; format: functional; conditions: H37Ra ATCC 25177, 288 h, read-out: GI
# [12] = test system: Mycobacterium tuberculosis; test: Growth inhibition of Mycobacterium tuberculosis H37Ra ATCC 25177 at dormant stage at 1.56 ug/ml measured after 12 days by XTT dye based two fold dilution method relative to control; format: functional; conditions: H37Ra ATCC 25177, 288 h, read-out: GI; summary of the method: as §3
# [13] = test system: Mycobacterium tuberculosis; test: Growth inhibition of Mycobacterium bovis BCG ATCC 35743 at dormant stage at 3.13 ug/ml measured after 12 days by nitrate reductase dye based two fold dilution method relative to control; format: functional; conditions: BCG str. ATCC 35743, 288 h, read-out: GI
# Summary of the method: (§4)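 M. bovis BCG was grown in Dubos medium and assayed in Mycobacterium pheli minimal medium (pH 6.6), with compounds from DMSO stocks. Incubation lasted 8 days for active and 12 days for dormant cultures. Viability was read by nitrate reductase at 540 nm against cell-free blanks, with vehicle set as 100% growth. Primary screen was at 30, 10 and 3 µg/ml, in triplicate, mean ± SD. MIC was taken from dose-response curves.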
# [14] = test system: Mycobacterium tuberculosis; test: Growth inhibition of Mycobacterium bovis BCG ATCC 35743 at active stage at 50 ug/ml measured after 8 days by nitrate reductase dye based two fold dilution method relative to control; format: functional; conditions: BCG str. ATCC 35743, 192 h, read-out: GI
# [15] = test system: Mycobacterium tuberculosis; test: Growth inhibition of Mycobacterium bovis BCG ATCC 35743 at active stage at 25 ug/ml measured after 8 days by nitrate reductase dye based two fold dilution method relative to control; format: functional; conditions: BCG str. ATCC 35743, 192 h, read-out: GI; summary of the method: as §4
# [16] = test system: Mycobacterium tuberculosis; test: Growth inhibition of Mycobacterium bovis BCG ATCC 35743 at active stage measured after 8 days by nitrate reductase dye based two fold dilution method; format: functional; conditions: BCG str. ATCC 35743, 192 h; summary of the method: as §4
# [17] = test system: Mycobacterium tuberculosis; test: Growth inhibition of Mycobacterium tuberculosis H37Ra ATCC 25177 at dormant stage measured after 12 days by XTT dye based two fold dilution method; format: functional; conditions: H37Ra ATCC 25177, 288 h; summary of the method: as §3
# Aspergillus flavus = test: Antifungal activity against Aspergillus flavus NCIM 539 by standard agar method; format: functional; summary of the method: as §1
# [18] = Cytotoxicity against primary HUVEC assessed as growth inhibition at 100 ug/ml measured after 48 hrs by MTT assay relative to control; format: toxicity, cell-based; conditions: human, read-out: GI
# [19] = Cytotoxicity against primary HUVEC measured after 48 hrs by MTT assay; format: toxicity, cell-based; conditions: human
# [20] = Cytotoxicity against human THP1 cells measured after 48 hrs by MTT assay; format: toxicity, cell-based, THP-1
# Summary of the method: (§5)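 MTT assay with 48 h compound exposure. THP-1 macrophages made by 24 h PMA treatment. Each concentration tested in triplicate in one experiment. % cytotoxicity = (control−test)/(control−blank)×100, with control = cells + DMSO and blank = medium without cells. IC50 from % survival versus concentration plots.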
# [21] = Cytotoxicity against human THP1 cells assessed as growth inhibition at 100 ug/ml measured after 48 hrs by MTT assay relative to control; format: toxicity, cell-based, THP-1; conditions: read-out: GI; summary of the method: as §5
# [22] = Cytotoxicity against human PANC1 cells measured after 48 hrs by MTT assay; format: toxicity, cell-based, PANC-1
# [23] = Cytotoxicity against human HeLa cells at 100 ug/ml assessed as growth inhibition measured after 48 hrs by MTT assay relative to control; format: toxicity, cell-based; conditions: read-out: GI
# [24] = Selectivity index, ratio of GI50 for HUVEC to MIC for Mycobacterium bovis BCG ATCC 35743 at dormant stage; conditions: pooled result: one value given for 6 cell lines, strains, targets or settings
# Summary of the method: (§6)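 SI is the cell-line GI50 divided by the dormant-stage mycobacterial MIC. […] THP-1 macrophages were PMA-differentiated for 24 h.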
# [25] = Selectivity index, ratio of GI50 for human THP1 cells to MIC for Mycobacterium tuberculosis H37Ra ATCC 25177 at dormant stage; format: toxicity, cell-based, THP-1; conditions: read-out: Selectivity Index; summary of the method: as §6
# [26] = Selectivity index, ratio of GI50 for […]-differentiated human THP1 cells to MIC for Mycobacterium tuberculosis H37Ra ATCC 25177 at dormant stage; format: toxicity, cell-based, THP-1; conditions: read-out: Selectivity Index; summary of the method: as §6
SMILES,MIC [1] [µg/mL],inhibition of growth at 30 µg/mL (Staphylococcus aureus [2]) [%],inhibition of growth at 10 µg/mL (Staphylococcus aureus [3]) [%],inhibition of growth at 3 µg/mL (Staphylococcus aureus [4]) [%],inhibition of growth at 10 µg/mL (Bacillus subtilis) [%],MIC (Escherichia coli) [µg/mL],inhibition of growth at 50 µg/mL [5] [%],inhibition of growth at 25 µg/mL [6] [%],inhibition of growth at 12.5 µg/mL [7] [%],inhibition of growth at 6.25 µg/mL [8] [%],inhibition of growth at 1.56 µg/mL [9] [%],inhibition of growth at 0.78 µg/mL [10] [%],inhibition of growth at 12.5 µg/mL [11] [%],inhibition of growth at 1.56 µg/mL [12] [%],inhibition of growth at 3.13 µg/mL [13] [%],inhibition of growth at 50 µg/mL [14] [%],inhibition of growth at 25 µg/mL [15] [%],IC50 [17] [µg/mL],IC90 [17] [µg/mL],MIC (Aspergillus flavus) [µg/mL],other results
COc1ccc2cc(/C=C3\SC(=S)NC3=O)c(Cl)nc2c1,50,-23.5,44,9.19,-8.32,> 30,102,109,83.1,43.8,-6.28,16.8,69.5,-28.4,81.6,99.9,98.4,10,> 30,100,"IC50 [16]: 1.7 µg/mL; IC90 [16]: 2.9 µg/mL; inhibition at 48 h, 100 ug/ml [18]: 25.4%; GI50 at 48 h [19]: > 100 µg/mL; GI50 at 48 h [20]: > 100 µg/mL; inhibition at 48 h, 100 ug/ml [21]: 26.7%; GI50 at 48 h [22]: > 100 µg/mL; inhibition at 48 h, 100 ug/ml [23]: 30.1%; Selectivity Index [24]: 60.2"
CCOc1ccc2nc(Cl)c(/C=C3\SC(=S)NC3=O)cc2c1,150,-29.8,46.8,42.7,-7.03,> 30,100,106,101,104,28.7,-4.44,101,-9.88,100,98.1,98.6,2.3,3.5,50,"inhibition at 48 h, 100 ug/ml [18]: 33%; GI50 at 48 h [19]: > 100 µg/mL; GI50 at 48 h [20]: > 100 µg/mL; inhibition at 48 h, 100 ug/ml [21]: 28.6%; GI50 at 48 h [22]: > 100 µg/mL; inhibition at 48 h, 100 ug/ml [23]: 30.2%; Selectivity Index [24]: 50; selectivity ratio [25]: 28.6; selectivity ratio [26]: 28.6"
